Measured values: ChEMBL document CHEMBL5154915 (J Med Chem, 2022)
Active and inactive are the calls of the source. No cut-off for these calls is given here.

Assays:
[1] = organism: Cavia porcellus; experiment: Activation of SERCA2a activity in guinea pig heart sarcoplasmic reticulum microsomal fraction assessed as increase in SERCA2a-Ca2+ affinity by measuring Kd of calcium at 10 to 100 nM preincubated for 5 mins followed by addition of 32-P-ATP measured after 15 mins; assay type: subcellular; conditions: filed as activator, dose 10-100 nM, time 20.0 min
In short: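 Cardiac SR microsomes were prepared from healthy guinea pig hearts and contain SERCA2a plus PLN. Compounds were tested at 10 and 100 nM. ATPase was measured as 32P-ATP release at 37 °C, taking the cyclopiazonic acid (10 μM)-sensitive part, across Ca2+ 100–1500 nM. KdCa and Vmax were derived by curve fitting. N = 4–11; one-way RM ANOVA with Tukey or paired t-test.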

[2] = Acute toxicity in po dosed Albino Swiss CD-1 mouse assessed as lethal dose after 24 hrs; assay type: organism-based; conditions: in vivo
In short: (§1)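 Male Albino Swiss CD-1 mice received compound in saline. Intravenous doses were 100, 200, 250, 275 and 300 mg/kg (1–4 mice per group). Oral doses were 100, 200, 400, 600 and 800 mg/kg (4 per group). Vehicle-only controls were included.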

[3] = organism: Cavia porcellus; experiment: Activation of SERCA2a activity in guinea pig heart sarcoplasmic reticulum microsomal fraction assessed as increase in SERCA2a-Ca2+ affinity by measuring Kd of calcium at 100 nM preincubated for 5 mins followed by addition of 32-P-ATP measured after 15 mins relative to control; assay type: subcellular; conditions: time 20.0 min
In short: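 Cardiac SR microsomes were prepared from healthy guinea pig hearts and contain SERCA2a plus PLN. Compounds were tested at 10 and 100 nM. KdCa and Vmax were derived by curve fitting. N = 4–11; one-way RM ANOVA with Tukey or paired t-test.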

[4] = organism: Cavia porcellus; experiment: Activation of SERCA1 activity in guinea pig skeletal muscle microsome from hind leg assessed as increase in SERCA1-Ca2+ affinity by measuring Kd of calcium at 30 to 1000 nM preincubated for 5 mins followed by addition of 32-P-ATP measured after 15 mins in presence of PLN (1-12) relative to control; assay type: microsomes; conditions: dose 30-1000 nM, time 20.0 min
[5] = organism: Cavia porcellus; experiment: Activation of SERCA1 activity in guinea pig skeletal muscle microsome from hind leg assessed as increase in SERCA1-Ca2+ affinity by measuring reversal of PLN (1-12)-induced shift in dissociation of calcium; assay type: microsomes; conditions: filed as activator, dose 30-1000 nM, DDE = dose-dependent effect
[6] = system: Rattus norvegicus; experiment: Hemodynamic activity in STZ-induced diabetic cardiomyopathy Sprague-Dawley rat model assessed as effect on systolic index by measuring fractional shortening at 0.2 mg/kg/min, iv for 15 to 30 mins measured after 10 mins of treatment by tissue doppler imaging method; assay type: functional, organism-based; conditions: time lower […], time upper 40.0 min
In short: (§2)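 Male Sprague Dawley rats (150–175 g) were made diabetic with STZ 50 mg/kg i.v. in citrate buffer; fasting glycaemia >290 mg/dL at 1 week qualified. They were studied 8 weeks after STZ under urethane 1.25 g/kg i.p. Transthoracic echo with pulsed Doppler and TDI was taken before, at 15 and 30 min during i.v. infusion at 0.2 mg/kg/min, and 10 min after stopping. N = 13; one-way RM ANOVA.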

[7] = system: Rattus norvegicus; experiment: Hemodynamic activity in STZ-induced diabetic cardiomyopathy Sprague-Dawley rat model assessed as transmitral doppler flow index by measuring shortening in DT wave at 0.2 mg/kg/min, iv for 15 to 30 mins measured after 10 mins of treatment by tissue doppler imaging method; assay type: functional, organism-based; conditions: time lower […], time upper 40.0 min; in short: as §2
[8] = Inhibition of NA+/K+ ATPase activity in STZ-induced diabetic rat left ventricular myocytes assessed as inhibition of NA+/K+ ATPase current at 20 to 100 uM for 30 min; assay type: toxicity, cell-based; conditions: ventricular myocyte, 0.5 h, dose 20-100 µM
[9] = Acute toxicity in Albino Swiss CD-1 mouse assessed as prostration at 100 to 800 mg/kg, po or 100 to 300 mg/kg, iv after 24 hrs; assay type: organism-based; conditions: in vivo, dose 100-800 mg/kg; in short: as §1
[10] = Acute toxicity in Albino Swiss CD-1 mouse assessed as gasping at 100 to 800 mg/kg, po or 100 to 300 mg/kg, iv after 24 hrs; assay type: organism-based; conditions: in vivo, dose 100-800 mg/kg; in short: as §1
[11] = Acute toxicity in Albino Swiss CD-1 mouse assessed as convulsions at 100 to 800 mg/kg, po or 100 to 300 mg/kg, iv after 24 hrs; assay type: organism-based; conditions: in vivo, dose 100-800 mg/kg; in short: as §1
[12] = system: Rattus norvegicus; experiment: Hemodynamic activity in STZ-induced diabetic cardiomyopathy Sprague-Dawley rat model assessed as transmitral doppler flow index by measuring increasing in E and A waves at 0.2 mg/kg/min, iv for 15 to 30 mins measured after 10 mins of treatment by tissue doppler imaging method; assay type: functional, organism-based; conditions: time lower […], time upper 40.0 min; in short: as §2
[13] = system: Rattus norvegicus; experiment: Hemodynamic activity in STZ-induced diabetic cardiomyopathy Sprague-Dawley rat model assessed as transmitral doppler flow index by measuring increase in protodiastolic TDI relaxation velocity at 0.2 mg/kg/min, iv for 15 to 30 mins measured after 10 mins of treatment by tissue doppler imaging method; assay type: functional, organism-based; conditions: time lower […], time upper 40.0 min; in short: as §2
[14] = system: Rattus norvegicus; experiment: Hemodynamic activity in STZ-induced diabetic cardiomyopathy Sprague-Dawley rat model assessed as transmitral doppler flow index by measuring increase in telediastolic TDI relaxation velocity at 0.2 mg/kg/min, iv for 15 to 30 mins measured after 10 mins of treatment by tissue doppler imaging method; assay type: functional, organism-based; conditions: time lower […], time upper 40.0 min; in short: as §2
[15] = system: Rattus norvegicus; experiment: Hemodynamic activity in STZ-induced diabetic cardiomyopathy Sprague-Dawley rat model assessed as increased cardiac output at 0.2 mg/kg/min, iv for 15 to 30 mins measured after 10 mins of treatment by tissue doppler imaging method; assay type: functional, organism-based; conditions: time lower […], time upper 40.0 min; in short: as §2
[16] = system: Rattus norvegicus; experiment: Hemodynamic activity in STZ-induced diabetic cardiomyopathy Sprague-Dawley rat model assessed as effect on heart rate at 0.2 mg/kg/min, iv for 15 to 30 mins measured after 10 mins of treatment by tissue doppler imaging method; assay type: functional, organism-based; conditions: time lower […], time upper 40.0 min; in short: as §2
[17] = system: Rattus norvegicus; experiment: Hemodynamic activity in STZ-induced diabetic cardiomyopathy Sprague-Dawley rat model assessed as effect on systolic TDI velocity at 0.2 mg/kg/min, iv for 15 to 30 mins measured after 10 mins of treatment by tissue doppler imaging method; assay type: functional, organism-based; conditions: time lower […], time upper 40.0 min; in short: as §2
[18] = system: Rattus norvegicus; experiment: Hemodynamic activity in STZ-induced diabetic cardiomyopathy Sprague-Dawley rat model assessed as effect on left ventricular end-systolic diameter at 0.2 mg/kg/min, iv for 15 to 30 mins measured after 10 mins of treatment by tissue doppler imaging method; assay type: functional, organism-based; conditions: time lower […], time upper 40.0 min; in short: as §2
[19] = target: Na+/K+ ATPase alpha 1 (Canis lupus familiaris, UniProt P50997); experiment: Inhibition of Beagle dog kidney NA+/K+ ATPase alpha 1 by measuring 32P-ATP hydrolysis at 0.0001 M preincubated for 10 mins followed by addition of 32P-ATP measured after 15 mins; assay type: toxicity; conditions: dog kidney Na+/K+ ATPase alpha 1, probe 32P-ATP, time 25 min
In short: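 Na+/K+ ATPase-α1 was purified from dog kidney (specific activity 14 μmol/min/mg protein). Compounds were tested from 10–9 to 10–4 M. Activity is the ouabain (1 mM)-sensitive part of total 32P-ATP release at 37 °C. N = 2.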

[20] = Acute toxicity in iv dosed Albino Swiss CD-1 mouse assessed as lethal dose after 24 hrs; assay type: organism-based; conditions: in vivo; in short: as §1

## C[C@]12CC[C@H](CCCC(=O)O)C[C@@H]1[C@H](O)C[C@@H]1[C@@H]2CC[C@]2(C)C(=O)CC[C@@H]12
[1]
  Activity: Active

## C[C@]12CCC(=NOCCN)C[C@@H]1C(=O)C[C@@H]1[C@@H]2CC[C@]2(C)C(=O)CC[C@@H]12 (mixture of isomers)
[2]
  LD50 at 24 h: 200 mg/kg

## C[C@]12CC/C(=C\CCC(=O)O)C[C@@H]1[C@@H](O)C[C@@H]1[C@@H]2CC[C@]2(C)C(=O)CC[C@@H]12
[1]
  Activity: Active
[3]
  Activity: -26%

## CCOC(=O)CCCCC[C@H]1CC[C@@]2(C)[C@H](C1)[C@@H](O)C[C@@H]1[C@@H]2CC[C@]2(C)C(=O)CC[C@@H]12
[1]
  Activity: Active
[3]
  Activity: -26%

## C[C@]12CC[C@H](CC(=O)O)C[C@@H]1[C@@H](O)C[C@@H]1[C@@H]2CC[C@]2(C)C(=O)CC[C@@H]12
[1]
  Activity: Active
[3]
  Activity: -26%
[4]
  Activity: 23%
[5]
  Activity: Dde

## CCOC(=O)CCC[C@H]1CC[C@@]2(C)[C@H](C1)[C@@H](O)C[C@@H]1[C@@H]2CC[C@]2(C)C(=O)CC[C@@H]12
[1]
  Activity: Active
[3]
  Activity: -26%

## CCOC(=O)C[C@H]1CC[C@@]2(C)[C@H](C1)[C@@H](O)C[C@@H]1[C@@H]2CC[C@]2(C)C(=O)CC[C@@H]12
[1]
  Activity: Active

## C[C@]12CC[C@H](CCCCCC(=O)O)C[C@@H]1[C@@H](O)C[C@@H]1[C@@H]2CC[C@]2(C)C(=O)CC[C@@H]12
[1]
  Activity: Active
[3]
  Activity: -26%

## C[C@]12CC[C@H](CCCC(=O)O)C[C@@H]1[C@@H](O)C[C@@H]1[C@@H]2CC[C@]2(C)C(=O)CC[C@@H]12
[6]
  Activity: Active
[7]
  Activity: Active
[1]
  Activity: Active
[4]
  Activity: 23%
[5]
  Activity: Dde
[8]
  inhibition (INH): Active
[9]
  Activity: Non-Toxic
[10]
  Activity: Non-Toxic
[11]
  Activity: Non-Toxic
[12]
  Activity: Active
[13]
  Activity: Active
[14]
  Activity: Active
[15]
  Activity: Active
[16]
  Activity: Active
[17]
  Activity: Active
[18]
  Activity: Active

## C[C@]12CC/C(=C\CCC(=O)O)C[C@@H]1[C@H](O)C[C@@H]1[C@@H]2CC[C@]2(C)C(=O)CC[C@@H]12
[19]
  inhibition at […], 100 µM: -62%

## C[C@]12CC/C(=N\OCC(=O)O)C[C@@H]1[C@H](O)C[C@@H]1[C@@H]2CC[C@]2(C)C(=O)CC[C@@H]12
[20]
  LD50 at 24 h: > 250 mg/kg

## C[C@]12CC[C@H](CC(=O)O)C[C@@H]1[C@H](O)C[C@@H]1[C@@H]2CC[C@]2(C)C(=O)CC[C@@H]12
[19]
  inhibition at […], 100 µM: -55%
